From ChEMBL document CHEMBL4665738, “Identification of 4-anilino-6-aminoquinazoline derivatives as potential MERS-CoV inhibitors” (Bioorg Med Chem Lett, 2020) come the findings set out here.

Each structure is given as a SMILES string.

Data set [1] concerns Middle East respiratory syndrome-related coronavirus. Kind of data set: Antiviral activity against Middle East respiratory syndrome coronavirus MERS-CoV/KOR/KNIH/002_05_2015 infected in African green monkey Vero cells assessed as reduction in virus induced cytopathic effect after 24 hrs by immunofluorescence assay. In kind it is functional, organism-based. The following applies: MERS-CoV/KOR/KNIH/002_05_2015, Vero.

Data set [2] concerns Vero. The data set is described as follows: Cytotoxicity against African green monkey Vero cells infected with Middle East respiratory syndrome coronavirus MERS-CoV/KOR/KNIH/002_05_2015 assessed as reduction in cell viability. As to conditions: chlorocebus sabaeus. The data set is classed as cell-based.
Data set [3] in a line: Cytotoxicity against CHO-K1 cells. The data set is classed as cell-based, Cricetulus griseus. As to conditions: chinese hamster. Summed up: (§1)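 Cytotoxicity values are given in µM, each against a named cell line: Vero (African green monkey kidney), HFL-1 (human embryonic lung), L929 (NCTC clone 929 mouse fibroblast), NIH 3T3 (mouse embryonic fibroblast) and CHO-K1 (Chinese hamster ovary).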

A short description of data set [4]: Metabolic stability in mouse microsomes assessed as parent compound remaining incubated for 30 mins. The data set is classed as ADME, Microsome. As to conditions: read-out: Stabilty. Summed up: (§2)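 Mouse or human liver microsomes were incubated with the compound for 30 min. The read-out is the percentage of original compound remaining.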
Data set [5] is described as follows: in vivo. As to conditions: rat, po, 5 mg/kg.
The target in data set [6] is Voltage-gated inwardly rectifying potassium channel KCNH2 (Homo sapiens, UniProt Q12809). Kind of data set: Modulation of human ERG.
Data set [7] is described as follows: Cytotoxicity against mouse NIH/3T3 cells. In kind it is cell-based, NIH3T3. Summed up: as §1
The nature of data set [8]: Cytotoxicity against human HFL-1 cells. In kind it is cell-based, HFL1. Summed up: as §1
A short description of data set [9]: Cmax in rat at 5 mg/kg, po. Set-up: route oral, dose 5 mg/kg. As to conditions: in vivo. The data set is classed as ADME, organism-based. Summed up: (§3)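 Rats were dosed intravenously at 2 mg/kg or orally at 5 mg/kg. Each parameter is the mean of experiments in three rats.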
Data set [10] can be described thus: Oral bioavailability in rat at 5 mg/kg. The data set is classed as ADME, organism-based. The following applies: in vivo. Summed up: as §3
A short description of data set [11]: Cytotoxicity against African green monkey Vero cells. The data set is classed as cell-based. The following applies: chlorocebus sabaeus. Summed up: as §1
Data set [12] is described as follows: Half life in rat at 2 mg/kg, iv. The data set is classed as ADME, organism-based. The following applies: in vivo. Summed up:
as §3

A short description of data set [13]: Cytotoxicity against mouse L929 cells. The data set is classed as cell-based. Summed up:
as §1

Data set [14] is described as follows: Half life in rat at 5 mg/kg, po. The data set is classed as ADME, organism-based. As to conditions: in vivo. Summed up: as §3
A short description of data set [15]: Volume of distribution at steady state in rat at 2 mg/kg, iv. In kind it is ADME, organism-based. As to conditions: in vivo, read-out: Vdss. Summed up: as §3
A short description of data set [16]: Clearance in rat at 2 mg/kg, iv. The data set is classed as ADME, organism-based. As to conditions: in vivo. Summed up: as §3
A short description of data set [17]: AUC in rat at 2 mg/kg, iv. In kind it is ADME, organism-based. Also on record: dose 2 mg/kg. The following applies: in vivo. Summed up: (§4)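 Rat pharmacokinetic study with separate intravenous (2 mg/kg) and oral (5 mg/kg) dosing arms; reported parameters are means from three rats per experiment.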
Data set [18] is described as follows: AUC in rat at 5 mg/kg, po. The data set is classed as ADME, organism-based. Set-up: dose 5 mg/kg. As to conditions: in vivo. Summed up: as §4
Data set [19] in a line: Metabolic stability in human microsomes assessed as parent compound remaining incubated for 30 mins. In kind it is ADME, Microsome. The following applies: read-out: Stabilty. Summed up:
as §2

Chain of Voltage-gated inwardly rectifying potassium channel KCNH2 (Q12809 whole entry): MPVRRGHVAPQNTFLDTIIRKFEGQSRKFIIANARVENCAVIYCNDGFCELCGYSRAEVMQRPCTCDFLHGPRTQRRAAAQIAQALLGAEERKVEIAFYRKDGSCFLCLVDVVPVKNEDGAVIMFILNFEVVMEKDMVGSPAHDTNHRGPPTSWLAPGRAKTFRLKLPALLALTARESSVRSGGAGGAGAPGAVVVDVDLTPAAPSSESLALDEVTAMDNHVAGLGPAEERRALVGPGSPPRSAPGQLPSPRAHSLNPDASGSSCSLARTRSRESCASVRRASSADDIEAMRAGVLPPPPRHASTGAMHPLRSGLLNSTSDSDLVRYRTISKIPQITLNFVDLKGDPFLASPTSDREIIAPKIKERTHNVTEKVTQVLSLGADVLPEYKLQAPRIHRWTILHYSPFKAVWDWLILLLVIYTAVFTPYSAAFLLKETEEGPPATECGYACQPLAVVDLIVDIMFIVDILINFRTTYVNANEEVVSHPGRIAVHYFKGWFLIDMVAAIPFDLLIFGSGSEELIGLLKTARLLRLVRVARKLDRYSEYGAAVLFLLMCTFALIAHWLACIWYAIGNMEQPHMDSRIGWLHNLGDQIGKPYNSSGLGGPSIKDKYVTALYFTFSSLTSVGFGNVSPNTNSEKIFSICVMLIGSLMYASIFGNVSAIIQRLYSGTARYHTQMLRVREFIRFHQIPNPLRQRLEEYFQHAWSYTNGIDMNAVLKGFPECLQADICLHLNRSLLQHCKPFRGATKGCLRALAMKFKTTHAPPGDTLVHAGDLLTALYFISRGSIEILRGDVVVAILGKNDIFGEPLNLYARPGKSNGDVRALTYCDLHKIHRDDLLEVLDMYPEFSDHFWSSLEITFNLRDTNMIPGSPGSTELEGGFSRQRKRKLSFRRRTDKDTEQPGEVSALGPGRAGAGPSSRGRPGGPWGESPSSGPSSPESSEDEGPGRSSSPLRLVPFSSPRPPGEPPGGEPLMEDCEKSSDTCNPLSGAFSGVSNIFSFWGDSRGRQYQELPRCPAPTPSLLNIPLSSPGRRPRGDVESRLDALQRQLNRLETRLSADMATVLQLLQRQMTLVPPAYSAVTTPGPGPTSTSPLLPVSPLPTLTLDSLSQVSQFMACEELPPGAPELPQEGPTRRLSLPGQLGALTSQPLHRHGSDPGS

`CC(=O)Nc1ccc2ncnc(Nc3ccc(F)c(Cl)c3)c2c1`: the 50% inhibitory concentration (IC50) (commonly the point on the concentration scale where inhibition reaches its midpoint) in data set [1] was above 25 µM.
Consider `COc1cccc(CNc2ccc3ncnc(Nc4ccc(F)c(Cl)c4)c3c2)c1`, for which the IC50 in [1] came to 5.6 µM. Also, the CC50 – broadly, the concentration at which the toxic effect on the cells reaches its halfway point – in data set [2] is above 25 µM.
As to `COc1cccc(CNc2ccc3ncnc(Nc4ccc(C#N)cc4)c3c2)c1`, the 50% inhibitory concentration (IC50) in [1] is above 25 µM. Besides, in data set [2], the CC50 was above 25 µM.
Regarding `Fc1ccc(Nc2ncnc3ccc(NC4CCCCC4)cc23)cc1Cl`, the half-maximal inhibitory concentration (IC50) in data set [1] stood at 15 µM. Further, the CC50 in data set [2] was above 25 µM.
`COc1cccc(CNc2ccc3ncnc(Nc4ccc(F)cc4)c3c2)c1`: in data set [1], the IC50 stood at 22.7 µM. In data set [2], the CC50 was above 25 µM.
In the case of `Fc1ccc(CNc2ccc3ncnc(Nc4ccc(F)c(Cl)c4)c3c2)cc1`, the half-inhibitory concentration (IC50) in data set [1] was 4.6 µM. The CC50 in data set [2] was found to be 14.4 µM.
As to `N#Cc1cccc(/C=C/C(=O)Nc2ccc3ncnc(Nc4ccc(F)c(Cl)c4)c3c2)c1`, the half-maximal inhibitory concentration (IC50) in data set [1] is above 25 µM.
`COc1cccc(CNc2ccc3ncnc(Nc4cccc(C(C)=O)c4)c3c2)c1`: the IC50 in data set [1] is above 25 µM.
For the compound `O=[N+]([O-])c1cccc(CNc2ccc3ncnc(Nc4ccc(F)c(Cl)c4)c3c2)c1`, the concentration for half-maximal inhibition (IC50) in data set [1] came to 6.1 µM. In addition, the CC50 in data set [2] was above 25 µM.
With `Fc1ccc(CNc2ccc3ncnc(Nc4ccc(F)c(Cl)c4)c3c2)cc1F`, the IC50 in data set [1] was found to be 4.6 µM. Also, the half-maximal cytotoxic concentration (CC50) in data set [2] was 23 µM.
As to `O=[N+]([O-])c1cccc(CNc2ccc3ncnc(Nc4ccc(C(F)(F)F)cc4)c3c2)c1`, the IC50 in data set [1] turned out to be 3.7 µM. The 50% cytotoxic concentration (CC50) in data set [2] was above 25 µM.
`COc1cc2ncnc(Nc3ccc(F)c(Cl)c3)c2cc1NCc1cccc(C#N)c1`: the half-inhibitory concentration (IC50) in data set [1] was 5.8 µM. In [2], the CC50 was found to be 13.2 µM.
As for `N#Cc1cccc(CNc2ccc3ncnc(Nc4ccc(C(F)(F)F)cc4)c3c2)c1`, the IC50 in data set [1] came out at 3.6 µM. Further, the CC50 in data set [2] is above 25 µM.
In the case of `Oc1ccccc1CNc1ccc2ncnc(Nc3ccc(F)c(Cl)c3)c2c1`, in [1], the IC50 was found to be 3.6 µM.
`Fc1ccc(Nc2ncnc3ccc(NCc4cccc(C(F)(F)F)c4)cc23)cc1Cl`: the half-maximal inhibitory concentration (IC50) in [1] amounted to 2.3 µM. Moreover, in data set [2], the CC50 is 9.2 µM.
`COc1ccccc1CNc1ccc2ncnc(Nc3ccc(F)c(Cl)c3)c2c1`: in data set [1], the IC50 stood at 3.8 µM. In addition, in data set [2], the CC50 is above 25 µM.
Regarding `N#Cc1cccc(C(=O)Nc2ccc3ncnc(Nc4ccc(F)c(Cl)c4)c3c2)c1`, in [1], the half-inhibitory concentration (IC50) was above 25 µM.
With `O=[N+]([O-])c1ccc(CNc2ccc3ncnc(Nc4ccc(F)c(Cl)c4)c3c2)cc1`, the half-maximal inhibitory concentration (IC50) in data set [1] was 2.7 µM. In addition, the CC50 in data set [2] was above 25 µM.
Taken in the same sequence, the figures for `O=[N+]([O-])c1ccccc1CNc1ccc2ncnc(Nc3ccc(F)c(Cl)c3)c2c1` were 3.3 µM and above 25 µM.
For the compound `N#Cc1cccc(CNc2cc3c(Nc4ccc(F)c(Cl)c4)ncnc3cc2O)c1`, the IC50 in data set [1] was above 25 µM. Further, in data set [2], the CC50 is above 25 µM.
For the compound `N#Cc1ccc(CNc2ccc3ncnc(Nc4ccc(C(F)(F)F)cc4)c3c2)cc1`, in data set [1], the IC50 is 4.1 µM. In addition, the half-maximal cytotoxic concentration (CC50) in [2] was above 25 µM.
Take `O=[N+]([O-])c1ccc(CNc2ccc3ncnc(Nc4ccc(C(F)(F)F)cc4)c3c2)cc1`: in data set [1], the IC50 came to 3.3 µM. The CC50 in data set [2] is above 25 µM.
As for `COc1cccc(CNc2ccc3ncnc(Nc4cccc(Cl)c4)c3c2)c1`, in [1], the IC50 is above 25 µM. Also, the CC50 in data set [2] amounted to 23 µM.
Regarding `N#Cc1cccc(CNc2ccc3ncnc(Nc4ccc(F)c(Cl)c4)c3c2)c1`, the cytotoxic concentration (CC50) in data set [3], in [7], in data set [8], in data set [11] and in data set [13] was above 100 µM each time. Moreover, the IC50 in data set [1] was found to be 0.157 µM. In addition, the figures for the remaining at 0.5 h in data set [4] and in data set [19] were 60.7% and 56.4%, respectively. For the same compound, the Tmax (usually the time from dosing to the highest level) in [5] was 2 h. In addition, the Activity in data set [6] was above 50 µM. In [9], this compound registered a Cmax of 0.2 µg/h. Also, the bioavailability (in general, dose-corrected exposure relative to a reference, in per cent) in data set [10] was 21%. Moreover, the values for the half-life in [12] and in [14] were 5.9 h and 5.5 h, respectively. Further, the Vd in data set [15] was found to be 6.3 L/kg. For the same compound, the clearance – broadly, the volume of plasma or blood freed of the substance per unit of time – in data set [16] was 28.8 mL/min/kg. Besides, the figures for the exposure (AUC) in data set [17] and in data set [18] were 1110 ng·h/mL and 570 ng·h/mL, respectively.
For `N#Cc1ccccc1CNc1ccc2ncnc(Nc3ccc(C(F)(F)F)cc3)c2c1`, the IC50 in data set [1] was above 25 µM. In data set [2], the CC50 is above 25 µM.
Consider `NC(=O)c1cccc(CNc2ccc3ncnc(Nc4ccc(F)c(Cl)c4)c3c2)c1`, for which the IC50 in [1] is above 25 µM.
On to `COc1cccc(CNc2ccc3ncnc(Nc4ccc(C(F)(F)F)cc4)c3c2)c1`, for which the concentration for half-maximal inhibition (IC50) in data set [1] came out at 1.8 µM. In addition, the CC50 in data set [2] is above 25 µM.
Take `N#Cc1ccc(CNc2ccc3ncnc(Nc4ccc(F)c(Cl)c4)c3c2)cc1`: the half-maximal inhibitory concentration (IC50) in [1] is 4.8 µM. In [2], the cytotoxic concentration (CC50) is above 25 µM.
Regarding `COc1cccc(CNc2ccc3ncnc(Nc4ccc(Br)cc4)c3c2)c1`, the 50% inhibitory concentration (IC50) in [1] is 7.4 µM. For the same compound, in [2], the CC50 is above 25 µM.
With `N#Cc1ccccc1CNc1ccc2ncnc(Nc3ccc(F)c(Cl)c3)c2c1`, the 50% inhibitory concentration (IC50) in data set [1] is above 25 µM. Moreover, the CC50 in data set [2] is above 25 µM.
As to `CCCCN(CCCC)c1ccc2ncnc(Nc3ccc(F)c(Cl)c3)c2c1`, the IC50 in [1] was above 25 µM.
